Compound activity as filed in PubChem.
STAT3 act – IL-6 driven STAT3 reporter potentiators, primary screen, U3A cells, luciferase, luminescence, MLSCN library; IL-6 STAT3-luciferase reporter; 100% = signal with IL-6 EC80 alone; activation (% of control), % at 5.6 µM; 190,000 tested, 0.91% active;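 active = activation above the screen-wide mean of compound activation plus 3 SD, cut at about 130% in these data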;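 note: 0% = background luminescence of wells with medium and substrate only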
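system = STAT3-luciferase reporter U3A cells | reagent = IL-6 stimulus at 33 ng/mL final | timing = 1 h compound pre-exposure, 6 h IL-6 stimulation, 37 °C | measured by = luminescence | evaluation = % activation versus median of IL-6-stimulated wells | control set = IL-6-only wells as 100% reference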
STAT1 blocker – STAT1 signaling inhibitors, primary screen, cell-based, HTS, luciferase reporter. inhibition, % at 5.5 µM. 200,000 tested, 0.35% active. NIH 3T3 STAT1-luciferase reporter, IFN-gamma, luminescence;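 active = inhibition above a set limit, the mean inhibition across all tested compounds plus 3 SD, cut at about 34% in these data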;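 note: 0% = IFN-gamma with DMSO and 100% = IFN-gamma with 300 µM nifuroxazide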
STAT3 blocker – IL-6 driven STAT3 reporter inhibitors, primary screen, U3A cells, luciferase, luminescence, MLSCN library. IL-6 STAT3-luciferase reporter; host cell line lacks STAT1. inhibition, % at 5.5 µM. 190,000 tested, 0.89% active. AID 862, 2007;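 active = inhibition above the mean inhibition across all screened compounds plus 3 SD, cut at about 44% in these data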;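 note: 0% = DMSO only wells and 100% = 100 µM nifuroxazide control wells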
STAT1 activator – STAT1 signaling activators, primary screen, cell-based, HTS, luciferase reporter. 200,000 tested, 2.6% active. activation (% of control), % at 5.5 µM. NIH 3T3 STAT1-luciferase reporter, IFN-gamma, luminescence; 100% = IFN-gamma alone, no compound. AID 932, 2007;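 active = activation above the screen-wide mean activation plus 3 SD, cut at about 130% in these data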;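 note: raw ratio to IFN-gamma control signal so 100% means no change and 0% no light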
STAT1 activ conf – STAT1 signaling activators, confirmation, cell-based, HTS, luciferase reporter | activation (% of control), % at 5.7 µM | AID 1262, 2008 | NIH 3T3 STAT1-luciferase reporter, IFN-gamma potentiation, luminescence; 100% = IFN-gamma EC80 alone, no compound | 1,200 tested, 97% active | shares compounds with STAT1 activator;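 active = activation above a set limit carried over from the earlier primary STAT1 screen, cut at about 140% in these data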;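 note: simple ratio to median IFN-gamma plus DMSO wells so 0% means no light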
NFkB act STAT1ct – NF-kB reporter activators, TNF-alpha stimulated, counter-screen for STAT1 activator project, cell-based, HEK293T, luciferase luminescence; shares compounds with STAT1 activator; 100% = TNF-alpha with vehicle only; AID 1306, 2008; 1,200 tested, 43% active; activation (% of control), % at 5.7 µM;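 active = activation above the mean of solvent-only control wells plus 3 SD, set per campaign, cut at about 130% in these data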;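 note: TNF-alpha given at a submaximal dose yielding about 80% of full reporter signal; values are well signal over median control so 100% means no change and 0% no light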
STAT3 act 2 – STAT3 reporter activation by STAT1 hits, confirmation, counter-screen for STAT1 activator project, U3A cells, luciferase, luminescence. shares compounds with STAT1 activator. IL-6; cells lack STAT1; 100 = IL-6 alone, no compound effect. activation (% of control), % at 5.7 µM. 1,200 tested, 46% active. AID 1316, 2008;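 active = activation above the solvent-only control well mean plus 3 SD, set per plate batch, cut at about 110% in these data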;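 note: 0% = no luminescence and 100% = median IL-6 plus DMSO wells; higher means more STAT3 reporter activation so hits are non-selective activators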
The depositor's hits bear a star. Shown are actives, neighbours in structure and some others; about 4.3% of the full set was active somewhere.

For O=[N+]([O-])c1cc(Cl)cc(/C=N/Nc2nc3ccccc3s2)c1O the results were STAT3 act 128, STAT1 blocker -17, STAT3 blocker -29 and STAT1 activator 113.
CCc1nc(-c2ccc(C)nc2OC)no1 was read as STAT3 act 100, STAT1 blocker 1, STAT3 blocker 0 and STAT1 activator 103.
For O=C(/C=C/c1ccccc1[N+](=O)[O-])c1ccccc1Br the results were STAT3 act 99, STAT1 blocker -10, STAT3 blocker 6 and STAT1 activator 108.
`CCC(=O)Nc1ccc2c(c1)ncn2-c1ccc(C)cc1` gave STAT3 act 96, STAT1 blocker -71, STAT3 blocker 10, STAT1 activator 162*, STAT1 activ conf 183*, NFkB act STAT1ct 136* and STAT3 act 2 135*.
O=C(Nc1ccc(N2CCOCC2)c(Cl)c1)c1cc2ccccc2o1 was read as STAT3 act 98, STAT1 blocker -74, STAT3 blocker 6, STAT1 activator 170*, STAT1 activ conf 179*, NFkB act STAT1ct 128 and STAT3 act 2 94.
For Cc1ccc(C(=O)C(C)OC(=O)c2ccccc2[N+](=O)[O-])cc1 (stereo unspecified) the results were STAT3 act 109, STAT1 blocker -91, STAT3 blocker -14, STAT1 activator 181*, STAT1 activ conf 213*, NFkB act STAT1ct 133 and STAT3 act 2 127*.
`O=C1OC(Nc2ncccn2)c2ccccc21` (stereo unspecified) gave STAT3 act 97, STAT1 blocker -1, STAT3 blocker 4 and STAT1 activator 102.
CC(Sc1n[nH]c(N)n1)C(=O)Nc1cccc(S(=O)(=O)N2CCOCC2)c1 (stereo unspecified) was read as STAT3 act 105, STAT1 blocker 0, STAT3 blocker 1 and STAT1 activator 99.
Cc1ccc2nc(-c3ccc(NC(=S)NC(=O)C(C)C)cc3)sc2c1 was read as STAT3 act 103, STAT1 blocker -15, STAT3 blocker 2 and STAT1 activator 114.
`COc1ccccc1OCCC(=O)OCC(=O)NC(C)c1ccccc1` (stereo unspecified) gave STAT3 act 104, STAT1 blocker 11, STAT3 blocker -6 and STAT1 activator 90.
For Clc1ccccc1Nc1nc(-c2cccnc2)cs1 the results were STAT3 act 102, STAT1 blocker -77, STAT3 blocker 0, STAT1 activator 168*, STAT1 activ conf 226*, NFkB act STAT1ct 134* and STAT3 act 2 111*.
